Source: PubChem (ICCB-Longwood Screening Facility, Harvard Medical School)
Ab BasE inh = BasE siderophore biosynthesis inhibition; purified BasE, fluorescence polarization binding displacement; inhibition, % (test concentration not listed); 84,000 tested, 0.1% active; AID 485350; in the data active = inhibition above about 25%, passing the limit was not always enough;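 note: 0% = negative plate control signal and 100% = positive plate control signal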
KSHV LANA nucl = inhibitors of KSHV LANA binding to nucleosomes. FITC-LANA1-23 / chicken nucleosome fluorescence polarization; stronger effect = lower value. z-score (test concentration not listed). 51,000 tested, 0.3% active;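 active = both repeat wells score below -2 in polarization z-score versus plate sample wells, excluding overly bright wells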
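System – purified chicken nucleosomes with FITC-labelled LANA N-terminal peptide (1-23) · Amount – 240 nM purified chicken nucleosomes (480 nM peptide binding sites), final · Also added – 50 nM FITC-LANA1-23 probe · Medium – TEN-BT buffer, pH 7.5 · Incubation – compound with peptide–nucleosome mix 10–45 min at room temperature · Detection – fluorescence polarization, ex 480 nm, em 535 nm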
An asterisk follows results filed as active; nt = no result given; ! = repeats disagree. Only a selection was taken, and hits are over-represented in it overall.

SMILES	Ab BasE inh	KSHV LANA nucl
C=CCNC(=O)c1ccc2c(c1)NC(=O)C(C)N2 (centres undefined)	-1	0.092
Cc1cccc(OCC(N)=O)c1	22	nt
CC(C)c1ccc(C2=CC(=O)C=CC2=O)cc1	2	0.66
CC(C)NC(=O)NC1C2CC3CC(C2)CC1C3 (centres undefined)	-1	1.5
Cn1c(=O)c2nc3ccc(N=Cc4c(O)n(Cc5ccccc5)c(=O)[nH]c4=O)cc3nc2n(C)c1=O	18	-2.3*
CN(CC1COc2ccccc2O1)C(=O)NC12CC3CC(CC(C3)C1)C2 (centres undefined)	30*	nt
Nc1cccnc1Nc1ccccc1	24	-3.1*
CCCCC(=O)Nc1ccc2oc(-c3ccc(OC)c(Cl)c3)nc2c1	1	-0.38
O=C(COc1cccc(Cl)c1)NC1CCCCC1	21	0.7
COc1ccccc1-n1cnc2cc(NCc3ccncc3)ccc21	32*	0.49
CN(CC1COc2ccccc2O1)C(=O)C1(c2ccccc2)CC1 (centres undefined)	3	nt
O=C(Nc1ccccc1)c1cccnc1	12	nt
O=C1NC2(CCCCC2)Nc2ccccc21	0	0.32
O=c1oc2ccccc2c(O)c1Cc1cc(Cl)c2cccnc2c1O	23	nt
CCC(=O)N(c1nnc(SCCN2C(=O)c3ccccc3S2(=O)=O)s1)C1CC1	0	nt
O=C(Nc1ccc2c(c1)oc1ccccc12)C(F)(F)F	-1	0.77
O=c1cnc2ccccc2n1CCOc1ccc(Br)cc1	6	nt
O=C(Oc1cccc2cccnc12)c1ccccc1	2	-0.04
O=C1CCCC2=C1C(c1cccc(Br)c1)Nc1ccccc1N2 (centres undefined)	-2	nt
COc1cccc(NC(=O)CSc2ncccn2)c1	1	-0.7
O=C(Nc1cccc(-c2nn[nH]n2)c1)c1ccc(Br)o1	3	-2.1*
C1COCCNCCOCCN1	-2	-2.6*
O=C(CN1CCCCC1)OCCCC1CCCCC1	2	-0.52
CCn1c(SC)nnc1C1CCCN1CC(=O)NCc1cccs1 (centres undefined)	1	-1.3
O=C1CSc2sc(=S)sc2S1	28*	nt
SMILES	Ab BasE inh	KSHV LANA nucl
CCCN1CC=C2C(C1)C(c1ccc(C(=O)OC)cc1)C(C#N)=C(N)C2(C#N)C#N (centres undefined)	14	-1.7
O=C(OCc1ccccc1)Sc1nnc(-c2ccccc2Cl)o1	-1	0.61
CCOc1ccc(N=Cc2sc3ccccc3c2O)cc1	-56	5
Cc1ccc2c(c1)c1c3c(nccn32)CCC1	10	-3.2*
N#CC(C(=O)Nc1ccccc1)=C1Nc2ccccc2N1	31*	nt
Cc1ccnc(Cl)c1N	45*	0.036
COc1ccc(S(=O)(=O)Nc2cc(Cl)ccc2Sc2nncn2C)cc1Br	2	nt
N#C/C(=C/c1ccc(O)c(O)c1)C(=O)OC/C=C/c1ccccc1	0	1.3
N#Cc1ccccc1Cn1cc(C=C2C(=O)NC(=O)NC2=O)c2ccccc21	5	-3.6*
O=C(NCc1ccccc1)c1cccnc1Nc1ccccc1	0	-1.1
O=C(Nc1ccccc1N1CCOCC1)c1cccc(N2C(=O)c3ccccc3C2=O)c1	0	nt
O=C1NC(c2ccc(F)cc2)(C(F)(F)F)C(=O)N1Cc1ccco1 (centres undefined)	2	-0.98
O=C(CC1SC(=O)NC1=O)Nc1cccc(NC(=O)CC2SC(=O)NC2=O)c1 (centres undefined)	1	0.0075
Cc1ccc(S(=O)(=O)c2nc(-c3ccccc3)oc2N2CC(C)OC(C)C2)cc1 (centres undefined)	-2	nt
O=C1NCCN1CCN1C(=O)c2ccccc2NC1c1cccs1 (centres undefined)	-2	-1.3
Cc1ccccc1OCC1=NN2C(=N)/C(=C\c3ccc(SCc4ccco4)o3)C(=O)N=C2S1	-3	3.1
CCc1cc2cc3c(cc2nc1SCCN1CCOCC1)OCO3	-3	0.63
C1CNCCN1	-2	1.5
COc1ccc(-c2cc(C(=O)N3CCOCC3)c3c(-c4ccc(Cl)cc4)[nH]nc3n2)cc1	-6	1.9
Cc1ccc(C)n1-c1cc(Cl)ccc1N1CCCCC1	-1	nt
Cc1ccc2c(=O)c(C(=O)c3ccccc3)cn(CC(N)=O)c2n1	0	nt
O=C(Oc1cccc2cccnc12)c1cc(C(F)(F)F)cc(C(F)(F)F)c1	42*	nt
O=C1CSC(=O)N1Cc1ccccc1	-1	0.85
COc1cc(/C=C/C(=O)OCC(=O)Nc2cccc(F)c2)ccc1O	1	nt
COc1ccc(N2CCN(C(=O)c3ccc(-n4cnnc4)cc3Cl)CC2)cc1	3	-2*
SMILES	Ab BasE inh	KSHV LANA nucl
CC(C)c1nc(NCc2ccccc2)c(C#N)c2c1CCCC2	2	0.065
CC(=O)OCCNc1cc(Cl)c2noc3c2c1C(=O)c1ccccc1-3	8	-3.7*
CCCCNC(=O)c1ccc2c(c1)NC(=O)C(C)N2 (centres undefined)	-6	-3.2*
CCN(C(=O)NC1(C(F)(F)F)Oc2ccc(Cl)cc2O1)C1CCCCC1 (centres undefined)	40*	-0.19
O=C1C(c2ccnc3ccccc23)=C(O)c2ccccc21	2	-4.2*
COc1ccc2oc(C(=O)N(C)Cc3ccc(Br)s3)c(C)c2c1	2	nt
O=c1[nH]c(=O)c2nc3cc(C(F)(F)F)ccc3nc2[nH]1	13	-2.9*
Oc1ccc(Br)c2cccnc12	57*	1
CC1CCCN(C2(O)C(=O)N(C)c3ccc(Br)cc32)C1 (centres undefined)	1	-1.1
COc1ccc(CSC2=C(C#N)C(=O)NC3(CCCCC3)S2)cc1	39*	nt
O=C1NC2(Cc3ccccc3C2)Nc2ccccc21	2	-2*
O=C1NNC(=S)C1C1CC1 (centres undefined)	-1	nt
N#CC(C(=O)Nc1ccc(Cl)c(Cl)c1)=C1Nc2ccccc2N1	1	0.55
CCOC(=O)c1nc(N2CCC3(CC2)OCCO3)c2ccccc2n1	2	0.25
Cc1cc(O)cc(=O)n1C	1	0.066
COc1ccc(N/C(C)=C/C(=O)c2ccccc2)cc1	0	-0.32
Oc1ccc(/C=N/NC(=S)Nc2ccc(Cl)cc2Cl)c(O)c1O	34*	nt
C=CCn1c(=O)[nH]c2nc3cc(N=CN(C)C)ccc3nc2c1=O	26	-5.8*
O=C(NCCCO)Nc1ccc2nc(-c3ccco3)c(-c3ccco3)nc2c1	23	-3*
NC(=S)Nc1ccc2c(c1)OCCO2	2	nt
O=C(OCC(=O)N1CCCCC1)c1ccc(NS(=O)(=O)c2ccc3c(c2)OCCO3)cc1	0	nt
COC(=O)c1noc(C)c1C(=O)/C=C/N(C)C	7	nt
Cc1cc(-n2cnc(-c3cnoc3C)n2)no1	0	nt
Nc1ccc2nsnc2c1	26	-3.1*
COc1cc2[nH]c(=O)n(CCCC(=O)N3CCc4ccccc4C3)c(=O)c2cc1OC	-1	-0.46
SMILES	Ab BasE inh	KSHV LANA nucl
O=C(O)CCc1ccc(-c2ccc(F)cc2)n1CC1CCCO1 (centres undefined)	-2	2.7
Cc1nc(SCC(=O)NC2CCCC2)[nH]c(=O)c1Cc1ccccc1	1	1.3
CN(C)c1ccc(C(=C2C=CC(=[N+](C)C)C=C2)c2ccc(N(C)C)cc2)cc1	2	-4.1*!
Cc1cc(C)c(C)c(S(=O)(=O)N2CCN(c3ncnc4sc5c(c34)CCCC5)CC2)c1C	2	nt
N#Cc1c(NCc2ccccc2)ncc2c1Nc1ccccc1C2	-1	-3.3*
O=C(/C=C/c1ccc(O)c(O)c1)O[C@@H]1C[C@](O)(C(=O)O)C[C@@H](O)[C@H]1O	32*!	0.071
COc1cccc(C(=O)N2CCN(c3ccccc3)CC2)c1	3	nt
CCN(CC)c1ccc(/C=N/N(CCC#N)C2=NS(=O)(=O)c3ccccc32)cc1	11	-8.4*
O=C1C=CC(=O)c2c(Cl)ccc(Cl)c21	80*	-0.036
